Screening results: PubChem BioAssay, several laboratories
The list is not random: actives were taken first. Their share in the collection is about 1.6%.
procasp3 activ: activates human procaspase-3. recombinant procaspase-3 D3A, Ac-DEVD-pNA absorbance 405 nm. hit rate 0.11% among 330,000. activation, % at 8.5 µM. P42574;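 active = activation above the mean of all tested compounds plus 3 SD, cut at about 21% in these data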
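Technique: 405 nm absorbance of p-nitroaniline, reads at 0 and 120 min; Test system: Procaspase-3 D3A mutant; Incubation: 1 h enzyme-compound preincubation, then 2 h substrate reaction, 25 °C; Repeats: singlicate, each compound tested once; Benchmarks: low control DMSO wells, high control DMSO plus 5 µM PC-3 D3A.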
KLK7 zymogen act: activators of human kallikrein-7 zymogen | P49862 | purified proKLK7, EDANS-DABCYL substrate fluorescence; 100% is mature enzyme control, 0% vehicle | activation, % at 7 µM | hit rate 0.9% among 370,000 | AID 652039;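 active = activation above the mean of all tested compounds plus 3 SD, computed per campaign excluding outliers beyond control limits, cut at about 13% in these data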
procasp7 counter: counter-screen for procaspase-3 activators: activators of human procaspase-7. P55210. recombinant procaspase-7, Ac-DEVD-pNA absorbance 405 nm; D23A/D198A/D206A triple mutant, cannot self-cleave; scale: DMSO 0, 5 µM enzyme 100. activation, % at 8.5 µM. hit rate 0.093% among 330,000. AID 463210;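 active = percent activation above the screen-wide mean plus 3 SD, cut at about 25% in these data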
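System: Procaspase-7 triple mutant (PC-7 D3A); measure: % activation from two-timepoint absorbance difference, scaled to controls; times: 1 h compound preincubation, 2 h substrate cleavage, 25 °C; also added: Ac-DEVD-pNA substrate, 400 µM as added; measured by: Epi-absorbance of released pNA at 405 nm, two timepoints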
Neddylation inh: blocks human cullin neddylation; P61081+Q13564; TR-FRET cullin neddylation, biochemical; calls only at 25 µM; hit rate 0.58% among 360,000; AID 651699; in the data active = inhibition above about 36%
Target sequence (P61081 whole entry, looked up): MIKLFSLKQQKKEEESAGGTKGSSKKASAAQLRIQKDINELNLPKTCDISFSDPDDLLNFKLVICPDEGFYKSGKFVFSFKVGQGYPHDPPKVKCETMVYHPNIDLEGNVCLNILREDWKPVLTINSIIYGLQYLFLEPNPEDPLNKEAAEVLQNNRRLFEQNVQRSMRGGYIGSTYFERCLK
Target sequence (Q13564 whole entry, looked up): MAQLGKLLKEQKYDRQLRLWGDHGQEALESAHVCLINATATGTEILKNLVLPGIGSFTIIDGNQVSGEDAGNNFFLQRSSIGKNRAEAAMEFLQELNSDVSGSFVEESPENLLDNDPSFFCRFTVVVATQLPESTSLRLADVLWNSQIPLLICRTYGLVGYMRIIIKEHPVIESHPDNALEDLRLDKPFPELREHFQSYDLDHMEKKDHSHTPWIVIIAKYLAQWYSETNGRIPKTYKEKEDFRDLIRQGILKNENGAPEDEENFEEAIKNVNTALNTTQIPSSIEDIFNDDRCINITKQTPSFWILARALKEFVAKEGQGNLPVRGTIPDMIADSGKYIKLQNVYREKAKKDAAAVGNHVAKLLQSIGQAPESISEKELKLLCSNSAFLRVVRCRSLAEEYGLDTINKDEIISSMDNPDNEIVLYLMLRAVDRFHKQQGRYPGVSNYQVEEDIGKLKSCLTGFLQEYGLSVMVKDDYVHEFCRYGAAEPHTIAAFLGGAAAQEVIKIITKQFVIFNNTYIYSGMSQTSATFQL
Neddyl inh conf: confirmation of human cullin neddylation inhibitors; hit rate 13% among 1,800; TR-FRET cullin neddylation biochemical assay; shares compounds with Neddylation inh; AID 652217; calls only at 25 µM; in the data active = inhibition above about 40%;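 note: neddylation substrate is the cullin 1 ring ligase complex with SKP2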
Large screens that a line does not name were inactive (follow-up assays come after a bar, where shown).

CC1=NN(C(=O)c2ccc(Cn3cc([N+](=O)[O-])cn3)cc2)C(O)(C(F)(F)F)C1 (stereo not given)	none
C=CC[n+]1ccn(-c2nc3ccccc3nc2[N-]S(=O)(=O)c2cccs2)c1	Neddylation inh active
O=c1cn[nH]c2ccccc12	none
COc1ccccc1CCn1cnc(-c2ccc(Br)cc2)c1CC(C)C	none (no result: procasp3 activ, procasp7 counter, Neddylation inh)
CC(OC(=O)/C=C/c1cccc(F)c1)C(=O)NC1CCCCC1C (stereo not given)	none
COc1ccc(CCNC(=O)c2cc3c(=O)n4ccccc4nc3n(CCN3CCOCC3)c2=N)cc1	Neddylation inh active | Neddyl inh conf inactive
CNc1cncc(-c2cc(C)c(O)c(C)c2)n1	none (no result: procasp3 activ, procasp7 counter)
CNc1cncc(-c2cccc(C(C)=O)c2)n1	none (no result: procasp3 activ, procasp7 counter)
COc1ccc2oc(C(=O)OCC(=O)N(Cc3ccccc3)C(C)C)c(C)c2c1	Neddylation inh active | Neddyl inh conf inactive
N#Cc1ccc2[nH]c(CO)c(-c3ccccc3)c2c1	Neddylation inh active | Neddyl inh conf inactive
CN(C)c1ccc(/C=N/NC(=O)CNC(=O)c2ccco2)cc1	Neddylation inh active | Neddyl inh conf active
COc1ccc(-n2c(SCC(=O)Nc3ccc(Oc4ccccc4)cc3)nnc2-c2ccc(C)cc2)cc1	none (no result: procasp3 activ, procasp7 counter, Neddylation inh)
OC1CCN(c2c3c(nc4cc(-c5ccc(F)cc5)nn24)CCC3)CC1	Neddylation inh active | Neddyl inh conf inactive
COC(=O)C1CCN(C(=O)COC(=O)c2oc3ccc(OC)cc3c2C)CC1	Neddylation inh active
CCOC(=O)C1CCCN(C(=O)c2ccc(F)c(C)c2)CC1 (stereo not given)	none (no result: procasp3 activ, procasp7 counter)
CN(C)c1ccc(-c2nn3c(-c4ccco4)nnc3s2)cc1	none (no result: procasp3 activ, procasp7 counter, Neddylation inh)
COc1ccc(OCC(=O)Nc2c3c(nn2-c2ccccc2)CS(=O)(=O)C3)cc1	none
C=CCN1C(=O)N/C(=C/c2ccc(N3CCOCC3)o2)C1=O	none (no result: Neddylation inh)
CCCCOc1ccc(C(=O)NC2CCCCN(C(C)C)C2=O)cc1 (stereo not given)	none (no result: procasp3 activ, procasp7 counter, Neddylation inh)
Nc1nnc(N)c2ccccc12	Neddylation inh active | Neddyl inh conf inactive
CC(C)c1nc2oc3c(=O)[nH]cnc3c2c2c1CCC2	Neddylation inh active | Neddyl inh conf inactive
Cc1cc(-n2ccnc2)n2c(nc3ccccc32)c1C#N	Neddylation inh active | Neddyl inh conf inactive
COc1cc(OC)cc(C(=O)N2CCN(c3ccc(N4CCOCC4)nn3)CC2)c1	Neddylation inh active
CCCC(=O)N1CCC[C@]2(CC[C@@H](CCC(C)=O)O2)C1	none (no result: procasp3 activ, procasp7 counter, Neddylation inh)
Nc1nccnc1C(=O)OCC(=O)NCCc1ccc(S(N)(=O)=O)cc1	Neddylation inh active
CC(C)(C)NC(=O)c1cc(-c2ccc3c(c2)OCO3)nc2ccccc12	Neddylation inh active | Neddyl inh conf inactive
COC(=O)CCC(=O)OC1(C)C(=O)C=C2C=C(C3CC3)N(c3cccc(C#N)c3)C=C2C1=O (stereo not given)	Neddylation inh active | Neddyl inh conf inactive
Cc1nc(Nc2cccc(C(C)O)c2)c2nnn(Cc3ccccc3F)c2n1 (stereo not given)	Neddylation inh active | Neddyl inh conf inactive
CC(C)(C)c1ccc(/C=C2\CCn3c2nc2cc(C(=O)O)ccc2c3=O)cc1	Neddylation inh active (no result: KLK7 zymogen act) | Neddyl inh conf active
Fc1ccc(-c2cc3nc4c(c(N5CCOCC5)n3n2)CCCC4)cc1	none (not shown: Neddylation inh)
COc1ccccc1N1CCN(C(=O)c2ccc3c(c2)nc(C)n3-c2cc(OC)c(OC)c(OC)c2)CC1	none (no result: procasp3 activ, procasp7 counter, Neddylation inh)
O=c1c2ccccc2c(C=Nc2ccc(S(=O)(=O)N3CCCCC3)cc2)c(O)n1-c1ccc(Cl)cn1	none
COc1ccc2c(C)c(CC(=O)N3CCN(C(=O)C4COc5ccccc5O4)CC3)c(=O)oc2c1C (stereo not given)	none (not shown: Neddylation inh)
O=c1c2cc(N3CCOCC3)ccc2[nH]c(=S)n1Cc1cccc(Cl)c1	none (not shown: Neddylation inh)
O=C(NCc1ccccn1)c1cc(-c2ccc(-c3ccccc3)cc2)nc2ccccc12	none
FC(F)(F)c1ccc(Cn2ccc3ccc(-c4ccc5ccn(Cc6ccc(C(F)(F)F)cc6)c5c4)cc32)cc1	none (no result: procasp3 activ, procasp7 counter, Neddylation inh)
COc1ccc(C(=O)Nc2ccc(NC(=O)c3cccs3)cc2)cc1Cl	Neddylation inh active | Neddyl inh conf inactive
CC(C)CCN=Cc1c(O)n(-c2ccccc2)c(=O)c2ccccc12	none
Clc1ccc(-c2ccc(-c3nn4c(-c5ccco5)nnc4s3)o2)cc1	Neddylation inh active | Neddyl inh conf inactive
COc1ccc(NC(=O)CN(C)C(=O)C2CCCO2)cc1 (stereo not given)	none
Cc1cc(-c2nnc(SCC(=O)Nc3ccc(Br)cc3F)n2N)n[nH]1	none
CCOC(=O)c1cc2c(nc1N)CCCC2	none (not shown: Neddylation inh)
O=c1c2ccccc2nc2ccc(NCc3ccco3)nn12	Neddylation inh active | Neddyl inh conf inactive
O=S1(=O)CC2c3ccc(F)cc3CN2CN1C1CCCC1 (stereo not given)	none (no result: procasp3 activ, procasp7 counter, Neddylation inh)
COc1cc(/C=C/C(=O)OCC(=O)NCc2cccs2)ccc1OC(F)F	none
COc1cc(C(=O)NN=Cc2ccc(N(C)C)cc2)cc(OC)c1OC	Neddylation inh active (no result: procasp3 activ, procasp7 counter) | Neddyl inh conf active
CCOc1ccc(NC(=O)CN(C)C(=O)c2cc(-c3ccc(OC)cc3)nc3ccccc23)cc1OCC	Neddylation inh active
COc1ccc2oc(C(=O)OCC(=O)NCc3ccc(OC)c(OC)c3)c(C)c2c1	Neddylation inh active (no result: procasp3 activ, procasp7 counter) | Neddyl inh conf inactive
CN(C)c1ccc(/C=N/NC(=O)CCc2nc3ccccc3[nH]2)cc1	Neddylation inh active | Neddyl inh conf active
COc1ccc2oc(C(=O)OC(C)C(=O)NCc3ccccc3)c(C)c2c1 (stereo not given)	Neddylation inh active | Neddyl inh conf inactive
CC(=O)OCCc1[nH]c2ccccc2c1C	none
CCc1c(C)c2ccc(OC(C)C(=O)NC(Cc3c[nH]c4ccc(O)cc34)C(=O)O)c(C)c2oc1=O (stereo not given)	Neddylation inh active | Neddyl inh conf active
CC(=O)c1ccc(-c2cccc(-c3nc4ccccn4c3NC3CCCCC3)c2)cc1	Neddylation inh active | Neddyl inh conf inactive
CN(C)CCn1c(SCc2ccccc2C#N)nc2c(sc3ccccc32)c1=O	Neddylation inh active
O=C1CC(N(O)c2ccccc2)C(=O)N1Cc1ccccc1 (stereo not given)	none
CCN(CC)c1ccc2c(O)cc(=O)oc2c1	Neddylation inh active | Neddyl inh conf inactive
COC(=O)C(C(C)C)N1CCc2c(C)nc3c(C#N)cnn3c21 (stereo not given)	Neddylation inh active | Neddyl inh conf active
COc1cccc(/C=N/NC(=O)c2cccc(N3CCCC3=O)c2)c1	none
CCOC(=O)c1nn(-c2ccc(F)cc2)cc1O	none
